Legend:
[1] = test system: Panel NCI-60 (60 carcinoma cell lines); experiment: Inhibition of cell growth in NCI panel of 60 human carcinoma lines; assay type: functional
[2] = target: Protein kinase C alpha type (Homo sapiens, UniProt P17252); experiment: Binding affinity for PKC alpha (C1b domain)
Procedure, shortened: (§1)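 Competition of [3H]PDBu (3.0 nM) binding to partially purified PKCα or bacterially expressed MBP/RasGRP3 fusion (human RasGRP3, amylose-bead purified). Buffer: 50 mM Tris-Cl pH 7.4, 2 mg/mL γ-globulins, 0.1 mM Ca2+, 0.1 mg/mL phosphatidylserine. Incubation was 5 min at 37 °C for PKCα and 5 min at 18 °C for RasGRP3. Nonspecific binding was set with 30 μM PDBu. Bound and free were separated by PEG precipitation and counted.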

[3] = target: T1, Ras guanyl-releasing protein 3 (Homo sapiens, UniProt Q8IV61); experiment: Binding affinity for RasGPR3, guanine nucleotide exchange factor; procedure, shortened: as §1
T1 sequence (Q8IV61 whole entry): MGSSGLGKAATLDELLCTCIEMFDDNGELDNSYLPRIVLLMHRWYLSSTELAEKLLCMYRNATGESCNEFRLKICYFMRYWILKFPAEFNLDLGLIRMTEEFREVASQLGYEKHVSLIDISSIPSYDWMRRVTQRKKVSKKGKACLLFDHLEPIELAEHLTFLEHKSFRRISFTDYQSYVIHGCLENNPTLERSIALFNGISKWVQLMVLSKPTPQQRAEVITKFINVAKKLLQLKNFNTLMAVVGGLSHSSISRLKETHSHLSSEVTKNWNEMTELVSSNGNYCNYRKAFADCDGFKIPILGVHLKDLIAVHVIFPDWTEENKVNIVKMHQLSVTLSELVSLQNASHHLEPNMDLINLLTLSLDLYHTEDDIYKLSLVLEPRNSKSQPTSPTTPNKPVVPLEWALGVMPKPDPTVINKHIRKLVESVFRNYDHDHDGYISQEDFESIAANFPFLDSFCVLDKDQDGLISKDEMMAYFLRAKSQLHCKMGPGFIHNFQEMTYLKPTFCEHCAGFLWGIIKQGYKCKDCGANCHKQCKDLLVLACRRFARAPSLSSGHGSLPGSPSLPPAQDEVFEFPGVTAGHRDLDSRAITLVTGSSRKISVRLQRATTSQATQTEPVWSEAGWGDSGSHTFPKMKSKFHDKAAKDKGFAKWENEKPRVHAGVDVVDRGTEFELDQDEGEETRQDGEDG

[4] = target: T1, Ras guanyl-releasing protein 3; experiment: Binding affinity for RasGRP, guanine nucleotide exchange factor

C=C(C)[C@]12C[C@@H](C)[C@@]34O[C@](/C=C/C=CCCCCCCCCC)(O[C@@H]1[C@@H]3[C@@H]1O[C@]1(CO)[C@@H](O)[C@]1(O)C(=O)C(C)=C[C@H]14)O2
Log 1/GI50 [1]: 4.7

C=C(/C=C/C=C(/CCC=C(C)C)COC(C)=O)[C@@H]1CC[C@]2([C@H](CCCO)/C(=C(/C)C=O)CC[C@]2(C)O)[C@@H]1O
Log 1/GI50 [1]: 4.4 | Ki [2]: 83.6 nM | Ki [3]: 41.7 nM

CCCCC(=O)O[C@@H]1[C@@H](C)[C@@]2(O)[C@@H](C=C(CO)C[C@]3(O)C(=O)C(C)=C[C@@H]23)[C@@H]2C(C)(C)[C@]12OC(=O)CCC
Log 1/GI50 [1]: 4

CC(=O)O[C@@]12C[C@@H](C)[C@@]3(O)[C@@H](C=C(CO)C[C@]4(O)C(=O)C(C)=C[C@@H]34)[C@@H]1C2(C)C [PROSTRATIN]
Log 1/GI50 [1]: 3

C=C(C)[C@@]12OC3(c4ccccc4)O[C@@H]1[C@@H]1[C@@H]4O[C@]4(CO)[C@@H](O)[C@]4(O)C(=O)C(C)=C[C@H]4[C@@]1(O3)[C@H](C)[C@H]2OC(=O)/C=C/C=C/c1ccccc1
Log 1/GI50 [1]: 5.8

C=C(C)[C@@]12C[C@@H](COC(=O)c3ccccc3)[C@@]34OC5(O[C@@H]1[C@@H]3[C@@H]1O[C@]1(CO)[C@@H](O)[C@@]1(O)[C@H]4[C@H]([C@H](C)[C@@H]1OC(=O)c1ccccc1)[C@H](C)CCCCCC[C@H]5O)O2 [GNIDIMACRIN]
Log 1/GI50 [1]: 4

CC1=C[C@H]2[C@@]3(O)[C@H](C)[C@@H](O)[C@]4(O)[C@H]([C@@H]3C=C(CO)C[C@]2(O)C1=O)C4(C)C [PHORBOL]
Log 1/GI50 [1]: 4.3

CC1=CC[C@H](C)C(C)(C)[C@@H]1/C=C/C(C)=C\CC[C@@]1(CO)[C@H](CCCO)/C(=C(/C)C=O)CC[C@]1(C)O
Log 1/GI50 [1]: 4.6 | Ki [2]: 75.6 nM | Ki [4]: 15.5 nM
